In ChEMBL document CHEMBL1139455, “Three-dimensional quantitative structure-activity relationship modeling of cocaine binding by a novel human monoclonal antibody” (J Med Chem, 2004) one finds relative binding affinity (RBA), Ki and Kd data, which are given here for 33 compounds.

The test system of experiment [1] is Monoclonal antibody (mAb) 2E2. Nature of the experiment: Binding affinity against human monoclonal antibody (mAb) 2E2 relative to cocaine by ELISA method. Summed up:
(§1)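 Competition ELISA with human mAb 2E2 (from SCID mouse ascites, partially purified by sodium sulfate precipitation and protein A chromatography). Detection with biotinylated goat anti-human IgG (γ-chain-specific). IC50 obtained by three-parameter logistic fit. RBA is the competitor IC50 divided by the cocaine IC50. Values are averages of three or more independent experiments, each done in duplicate.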
(In general: In an ELISA, binding on a coated surface is turned into a signal by an enzyme label.)

The target of experiment [2] is Monoclonal antibody (mAb) 2E2. Nature of the experiment: Relative binding affinity against human monoclonal antibody 2E2 compared to [3H]cocaine. Summed up: (§2)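 Radioligand competition with 1 nM [3H]-cocaine diluted with 14 nM unlabeled cocaine and 0.4 nM mAb 2E2, against varying unlabeled competitor. Separation was by double-antibody precipitation (goat anti-human Fc) and read by scintillation counting. Duplicate data were fitted to a three-parameter logistic equation for IC50. RBA is the Ki of the compound divided by the Ki of cocaine. Three repeats were run.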

Experiment [3] deals with Monoclonal antibody (mAb) 2E2. Description: Relative binding affinity against human monoclonal antibody (mAb) 2E2 compared to cocaine.
Experiment [4] addresses Monoclonal antibody (mAb) 2E2. Description: Binding affinity towards human monoclonal antibody 2E2 using [3H]cocaine. Summed up: as §2
For experiment [5], the system named is Monoclonal antibody (mAb) 2E2. Description: Relative binding affinity for human monoclonal antibody (mAb) 2E2.
For experiment [6], the target named is Monoclonal antibody (mAb) 2E2. Description: Dissociation Constant for human monoclonal antibody 2E2 with [3H]cocaine. Summed up: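 Saturation binding of [3H]-cocaine to mAb 2E2. Bound ligand was separated by double-antibody precipitation, using goat anti-human Fc as the first antibody, and counted by liquid scintillation. Kd was fitted from counts per minute against total cocaine concentration to a binding isotherm. Points are averages of duplicates. Each experiment was run three times.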

Experiment [7] deals with Monoclonal antibody (mAb) 2E2. Description: Binding affinity against human monoclonal antibody (mAb) 2E2 by ELISA. The procedure, abridged:
as §1

Molecules are shown by their SMILES.

Compound `C[N+]1([O-])C2CC(OC(=O)[C@H](CO)c3ccccc3)CC1C1OC12` (some centres undefined) returned a relative binding affinity (RBA) in experiment [1] of 130000.
The compound `CN1C2CCC1[C@@H](C(N)=O)[C@@H](OC(=O)c1ccccc1)C2` (some centres undefined) showed a relative binding affinity (RBA) in experiment [1] of 22.
Regarding `C[N+]1(C)[C@@H]2C[C@@H](OC(=O)[C@H](CO)c3ccccc3)C[C@H]1[C@@H]1O[C@@H]12`, in experiment [1], the relative binding affinity (RBA) worked out at 5900.
In experiment [1], `CN1[C@@H]2C[C@@H](OC(=O)[C@H](CO)c3ccccc3)C[C@H]1[C@@H]1O[C@H]12` registered a relative binding affinity (RBA) of 49000.
The same measure, in the same setting: for `CCCOC(=O)[C@@H]1C2CCC(C[C@@H]1OC(=O)c1ccccc1)N2C` (some centres undefined) the value was 0.23; for `CN1C2CCC1CC(O)C2` (centres undefined), 91000; for `COC(=O)[C@@H]1C2CCC(C[C@@H]1c1ccc(Cl)c(Cl)c1)N2C` (some centres undefined), 8.5.
With `CN1C2CCC1[C@@H](C(=O)Oc1ccccc1)[C@@H](c1ccc(Cl)cc1)C2` (some centres undefined), in experiment [1], the relative binding affinity (RBA) was found to be 1.7.
On to `C[N+]1([O-])[C@@H]2CC[C@H]1C[C@@H](OC(=O)C(CO)c1ccccc1)C2` (some centres undefined), for which the relative binding affinity (RBA) in experiment [1] amounted to 90000.
`COC(=O)[C@H]1[C@@H](c2ccc(F)cc2)C[C@H]2CC[C@H]1N2C` gave a relative binding affinity (RBA) in experiment [1] of 19.
The Ki is the dissociation constant of the complex between target and ligand, obtained from inhibition or displacement. Lower therefore signals a stronger hold on the target. In experiment [2], `CN1C2CCC1[C@@H](C(=O)O)[C@@H](OC(=O)c1ccccc1)C2` (some centres undefined) came in with an inhibition constant (Ki) of 0.043 µM. Also, the relative binding affinity (RBA) was 12 in experiment [3] and 9.8 in experiment [1].
In the case of `COC(=O)C1=CCC2CCC1N2C` (centres undefined), the relative binding affinity (RBA) in experiment [1] came to 21000.
`CN1C2CCC1[C@@H](C(=O)O)[C@@H](OC(=O)c1cccc(O)c1)C2` (some centres undefined) returned a relative binding affinity (RBA) in experiment [1] of 32.
`COC(=O)C1C2CC[C@H](C[C@@H]1c1ccc(Cl)cc1)N2C` (some centres undefined) returned a relative binding affinity (RBA) in experiment [1] of 9.3.
In experiment [1], `CN(C)C(=O)[C@@H]1C2CCC(C[C@@H]1OC(=O)c1ccccc1)N2C` (some centres undefined) had a relative binding affinity (RBA) of 7.4.
Compound `COC(=O)[C@@H]1C2CCC(C[C@@H]1OC(=O)c1cccc(O)c1)N2C` (some centres undefined) gave a relative binding affinity (RBA) in experiment [1] of 8.4.
Regarding `CN1C2CCC1[C@@H](C(=O)O)[C@@H](O)C2` (some centres undefined), the Ki in experiment [2] is 95 µM. In addition, the relative binding affinity (RBA) in experiment [3] and in experiment [1] was 28000 each time.
Turning to `CON(C)C(=O)[C@@H]1C2CCC(C[C@@H]1OC(=O)c1ccccc1)N2C` (some centres undefined), in experiment [1], the relative binding affinity (RBA) turned out to be 21.
As to `CN1C2CCC1[C@@H](C(=O)O)[C@@H](OC(=O)c1ccc(O)cc1)C2` (some centres undefined), the relative binding affinity (RBA) in experiment [1] stood at 36.
Take `COC(=O)[C@@H]1C2CCC(C[C@@H]1O)N2C` (some centres undefined): the affinity in experiment [2] corresponds to a Ki of 5.2 µM. For the same compound, the results for the relative binding affinity (RBA) in experiment [3] and in experiment [1] were 1500 and 2500, respectively.
`CCOC(=O)[C@@H]1C2CCC(C[C@@H]1OC(=O)c1ccccc1)N2C` (some centres undefined) [COCAETHYLENE] came in with a Ki in experiment [2] of 0.0034 µM. Further, the figures for the relative binding affinity (RBA) in experiment [3] and in experiment [1] were 0.97 and 0.74, respectively.
The compound `COC(=O)[C@H]1C2CCC(C[C@@H]1OC(=O)c1ccccc1)N2` (stereo in doubt) showed a relative binding affinity (RBA) in experiment [1] of 1800.
On the same count and under the same terms, next, `COC(=O)[C@@H]1C2CC[C@H](C[C@@H]1c1ccccc1)N2C`: 29; `COC(=O)[C@@H]1C2CCC(C[C@@H]1c1ccc(I)cc1)N2C` (some centres undefined): 4.5; `CNC(=O)[C@@H]1C2CCC(C[C@@H]1OC(=O)c1ccccc1)N2C` (some centres undefined): 29.
For orientation: Kd means the equilibrium constant for the complex coming apart. A lower Kd goes with a tighter complex. Compound `COC(=O)[C@H]1[C@@H](OC(=O)c2ccccc2)C[C@@H]2CC[C@H]1N2C` [COCAINE] yielded an inhibition constant Ki in experiment [4] of 0.0035 µM. Moreover, the relative binding affinity (RBA) in experiment [5] and in experiment [7] was 1 each time. In experiment [6], the dissociation constant Kd was 0.0044 µM.
With `COC(=O)[C@H]1C2CCC(C[C@@H]1OC(=O)c1ccccc1)N2` (stereo in doubt; 36), in experiment [1], the relative binding affinity (RBA) is 1100.
In experiment [1], `COC(=O)[C@@H]1C2CCC(C[C@@H]1OC(=O)c1ccccc1)N2` (some centres undefined) showed a relative binding affinity (RBA) of 4.3.
Same read-out and setting: for `CCOC(=O)[C@@H]1C2C(C)CC(C[C@@H]1OC(=O)c1ccccc1)N2C` (some centres undefined) the value was 0.21; for `CN1C2CC(OC(=O)[C@](O)(CO)c3ccccc3)CC1C1OC12` (some centres undefined), 59000.
`O=C(O[C@H]1CC2CCC(N2)[C@H]1C(=O)O)c1ccccc1` (some centres undefined) displayed a relative binding affinity (RBA) in experiment [1] of 120.
`COC(=O)C1C2CCC(C[C@@H]1c1ccc(C)cc1)N2C` (single isomer, unassigned): in experiment [1], the relative binding affinity (RBA) came out at 14.
In turn, `CCCC[N+]1(C)C2CC(OC(=O)[C@H](CO)c3ccccc3)CC1C1OC12` (some centres undefined) showed a relative binding affinity (RBA) in experiment [1] of 3700.
